Test results: ChEMBL document CHEMBL3994644, “Discovery of AAT-008, a novel, potent, and selective prostaglandin EP4 receptor antagonist” (Bioorg Med Chem Lett, 2017)
Converted amounts (≈) assume the structure as drawn.

Columns and labels:
CYP3A = experiment: Inhibition of CYP3A (unknown origin) at 1 uM relative to control; format: ADME; settings: human
How it was run: (§1)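 CYP1A, CYP2C9, CYP2C19, CYP2D6 and CYP3A activities were each tested with 1 µM test article. Results are given as percent inhibition of enzyme activity.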

[1] = AUC (0 to infinity) in cynomolgus monkey at 1 mg/kg, po; format: ADME, organism-based, Macaca fascicularis; design: dose 1 mg/kg, time infinity, route oral; settings: in vivo
How it was run: (§2)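 Single 1 mg/kg dose given IV or PO to rats, dogs and monkeys. Plasma pharmacokinetic parameters were derived and reported as mean SD, N = 4.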

[2] = Total clearance in Beagle dog at 1 mg/kg, iv; format: ADME, organism-based, Canis lupus familiaris; settings: in vivo
How it was run: (§3)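 A single intravenous injection at 1 mg/kg was given. Plasma concentration–time data gave total clearance (CL_total, mL/min/kg) and steady-state volume of distribution (Vd_ss, L/kg). Values are mean SD of N = 4 animals per species.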

[3] = Antagonist activity at human DP receptor
CYP2C9 = CYP2C9 (Homo sapiens, UniProt P11712); experiment: Inhibition of CYP2C9 (unknown origin) at 1 uM relative to control; format: ADME; how it was run: as §1
[4] = Elimination half life in Beagle dog at 1 mg/kg, iv; format: ADME, organism-based, Canis lupus familiaris; settings: in vivo, read-out: beta t1/2 (converted); how it was run: as §2
[5] = biological target: Prostaglandin E2 receptor EP4 subtype (Mus musculus, UniProt P32240); experiment: Antagonist activity at mouse recombinant EP4 receptor assessed as inhibition of PGE2-induced cAMP level by cell based assay; format: functional; settings: read-out: pA2 (converted)
How it was run: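 Functional antagonism was measured as inhibition of PGE2-induced cAMP in cells transfected with rodent EP4 (mouse or rat). The value is expressed as pA2.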

[6] = Tmax in Beagle dog at 1 mg/kg, po; format: ADME, organism-based, Canis lupus familiaris; settings: in vivo; how it was run: as §2
CYP2D6 = CYP2D6 (Homo sapiens, UniProt P10635); experiment: Inhibition of CYP2D6 (unknown origin) at 1 uM relative to control; format: ADME; how it was run: as §1
[7] = AUC (0 to infinity) in Beagle dog at 1 mg/kg, iv; format: ADME, organism-based, Canis lupus familiaris; design: dose 1 mg/kg, time infinity, route intravenous; settings: in vivo; how it was run: as §2
Rattus norvegicus [8] = experiment: Analgesic activity in po dosed rat assessed as inhibition of carrageenan-induced mechanical hyperalgesia measured at 1 hr post dose; format: functional
How it was run: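 Rats dosed orally. Mechanical hyperalgesia was induced with carrageenan and assessed 1 h post dose. The value is the minimum effective dose (MED, mg/kg PO).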

Prostacyclin receptor = Prostacyclin receptor (Homo sapiens, UniProt P43119); experiment: Antagonist activity at human IP receptor
[9] = Volume of distribution at steady state in cynomolgus monkey at 1 mg/kg, iv; format: ADME, organism-based, Macaca fascicularis; settings: in vivo, read-out: Vdss; how it was run: as §3
Rattus norvegicus [10] = experiment: Analgesic activity in po dosed rat model of chronic inflammatory pain assessed as inhibition of CFA-induced weight bearing deficit; format: functional
How it was run: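 Chronic inflammatory pain was modelled in rats with CFA and read out as weight bearing deficit after oral dosing. The value is the minimum effective dose (MED, mg/kg PO).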

[11] = Total clearance in Sprague-Dawley rat at 1 mg/kg, iv; format: ADME, organism-based; settings: in vivo; how it was run: as §3
[12] = AUC (0 to infinity) in Beagle dog at 1 mg/kg, po; format: ADME, organism-based, Canis lupus familiaris; design: dose 1 mg/kg, time infinity, route oral; settings: in vivo; how it was run: as §2
[13] = Half life in human liver microsomes; format: ADME, microsome
[14] = biological target: T1, Prostaglandin E2 receptor EP3 subtype (Homo sapiens, UniProt P43115); experiment: Antagonist activity at human EP3 receptor
T1 sequence (P43115 whole entry): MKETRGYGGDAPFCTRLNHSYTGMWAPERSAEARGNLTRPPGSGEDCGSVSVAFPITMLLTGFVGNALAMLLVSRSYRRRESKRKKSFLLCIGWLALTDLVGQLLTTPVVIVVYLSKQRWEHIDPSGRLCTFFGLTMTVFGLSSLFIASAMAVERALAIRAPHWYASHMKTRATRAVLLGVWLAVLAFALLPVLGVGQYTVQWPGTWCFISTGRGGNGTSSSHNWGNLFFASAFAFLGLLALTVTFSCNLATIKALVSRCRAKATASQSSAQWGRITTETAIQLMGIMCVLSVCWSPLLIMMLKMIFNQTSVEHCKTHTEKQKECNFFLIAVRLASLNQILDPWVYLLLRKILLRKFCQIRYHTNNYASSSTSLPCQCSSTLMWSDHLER

[15] = Elimination half life in Beagle dog at 1 mg/kg, po; format: ADME, organism-based, Canis lupus familiaris; settings: in vivo, read-out: beta t1/2 (converted); how it was run: as §2
[16] = Tmax in cynomolgus monkey at 1 mg/kg, po; format: ADME, organism-based, Macaca fascicularis; settings: in vivo
How it was run: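 Oral administration of the compound; Tmax is from plasma concentration–time profiles. Values are mean SD of N = 4 animals per species.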

[17] = biological target: Prostaglandin E2 receptor EP4 subtype (Homo sapiens, UniProt P35408); experiment: Antagonist activity at human EP4 receptor expressed in HEK293 cells assessed as inhibition of PGE2-induced cAMP level by HTS assay; format: functional, cell-based
[18] = Solubility of the compound in pH 6.5 PBS; format: physicochemical

Chain of Prostaglandin E2 receptor EP4 subtype (Homo sapiens, UniProt P35408) (P35408 whole entry): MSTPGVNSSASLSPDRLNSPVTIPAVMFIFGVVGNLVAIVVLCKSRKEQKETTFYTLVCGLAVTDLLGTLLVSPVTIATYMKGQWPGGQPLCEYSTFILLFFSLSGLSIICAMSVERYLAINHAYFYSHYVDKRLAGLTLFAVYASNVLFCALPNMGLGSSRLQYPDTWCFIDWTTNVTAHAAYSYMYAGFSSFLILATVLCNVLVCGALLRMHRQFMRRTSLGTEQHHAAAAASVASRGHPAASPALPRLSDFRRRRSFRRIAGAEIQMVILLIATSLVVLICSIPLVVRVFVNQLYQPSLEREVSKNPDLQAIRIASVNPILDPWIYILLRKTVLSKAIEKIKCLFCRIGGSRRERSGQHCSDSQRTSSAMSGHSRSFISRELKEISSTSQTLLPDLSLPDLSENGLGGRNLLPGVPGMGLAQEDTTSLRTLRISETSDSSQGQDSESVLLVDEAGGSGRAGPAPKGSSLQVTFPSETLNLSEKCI
Chain of CYP2D6 (P10635 whole entry): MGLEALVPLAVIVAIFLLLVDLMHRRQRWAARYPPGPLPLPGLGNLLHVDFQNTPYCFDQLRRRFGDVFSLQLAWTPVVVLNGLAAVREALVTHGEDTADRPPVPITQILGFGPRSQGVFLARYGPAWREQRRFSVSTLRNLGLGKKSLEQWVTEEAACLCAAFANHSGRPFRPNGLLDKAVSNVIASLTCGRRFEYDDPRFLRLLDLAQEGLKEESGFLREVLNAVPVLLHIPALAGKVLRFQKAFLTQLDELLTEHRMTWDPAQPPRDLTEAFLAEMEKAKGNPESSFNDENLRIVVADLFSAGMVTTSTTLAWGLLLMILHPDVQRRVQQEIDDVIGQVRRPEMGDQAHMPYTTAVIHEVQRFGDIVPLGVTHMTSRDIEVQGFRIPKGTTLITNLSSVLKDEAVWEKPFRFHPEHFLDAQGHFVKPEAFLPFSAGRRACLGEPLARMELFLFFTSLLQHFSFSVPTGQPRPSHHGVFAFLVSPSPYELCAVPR
Chain of Prostaglandin E2 receptor EP4 subtype (Mus musculus, UniProt P32240) (P32240 whole entry): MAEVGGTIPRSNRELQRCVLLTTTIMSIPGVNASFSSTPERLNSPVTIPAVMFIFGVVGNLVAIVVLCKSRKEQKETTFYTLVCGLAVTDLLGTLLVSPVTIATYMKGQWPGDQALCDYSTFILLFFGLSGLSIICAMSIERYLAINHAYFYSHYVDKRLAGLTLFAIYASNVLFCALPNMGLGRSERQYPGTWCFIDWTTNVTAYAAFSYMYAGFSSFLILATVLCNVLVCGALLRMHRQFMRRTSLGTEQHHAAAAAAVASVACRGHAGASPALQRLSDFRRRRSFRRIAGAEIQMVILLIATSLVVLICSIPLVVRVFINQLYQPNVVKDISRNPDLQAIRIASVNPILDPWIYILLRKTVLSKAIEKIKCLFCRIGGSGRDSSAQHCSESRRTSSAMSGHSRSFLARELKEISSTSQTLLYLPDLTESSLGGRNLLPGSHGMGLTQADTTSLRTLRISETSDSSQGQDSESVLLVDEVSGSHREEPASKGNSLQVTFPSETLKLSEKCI
Chain of Prostacyclin receptor (P43119 whole entry): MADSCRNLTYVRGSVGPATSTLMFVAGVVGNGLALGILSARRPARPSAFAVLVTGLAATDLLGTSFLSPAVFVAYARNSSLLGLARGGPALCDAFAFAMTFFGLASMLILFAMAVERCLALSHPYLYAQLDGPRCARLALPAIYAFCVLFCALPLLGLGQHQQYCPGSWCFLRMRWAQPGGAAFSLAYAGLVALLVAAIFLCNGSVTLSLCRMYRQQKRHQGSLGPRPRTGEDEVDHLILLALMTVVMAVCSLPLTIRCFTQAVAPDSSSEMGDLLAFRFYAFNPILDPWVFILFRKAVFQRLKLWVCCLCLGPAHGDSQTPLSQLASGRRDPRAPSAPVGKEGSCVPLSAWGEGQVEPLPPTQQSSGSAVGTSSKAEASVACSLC
Chain of CYP2C9 (P11712 whole entry): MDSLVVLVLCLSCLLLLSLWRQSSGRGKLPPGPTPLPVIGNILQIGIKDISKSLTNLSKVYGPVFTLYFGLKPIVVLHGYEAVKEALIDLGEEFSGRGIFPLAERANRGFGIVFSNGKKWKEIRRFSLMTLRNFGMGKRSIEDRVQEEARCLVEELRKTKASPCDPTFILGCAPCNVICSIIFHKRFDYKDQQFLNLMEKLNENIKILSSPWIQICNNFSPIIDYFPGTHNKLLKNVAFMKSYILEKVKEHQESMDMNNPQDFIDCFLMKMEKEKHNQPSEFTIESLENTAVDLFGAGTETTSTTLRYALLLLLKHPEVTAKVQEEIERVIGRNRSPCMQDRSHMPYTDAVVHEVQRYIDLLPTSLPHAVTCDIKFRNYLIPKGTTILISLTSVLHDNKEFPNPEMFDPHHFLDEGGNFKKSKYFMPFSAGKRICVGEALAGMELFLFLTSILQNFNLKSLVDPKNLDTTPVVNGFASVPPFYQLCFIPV

For `C[C@H](NC(=O)c1cc(Cl)cnc1Oc1cccc(F)c1)c1ccc(C(=O)O)cc1`, the inhibition at 1 µM (CYP3A) was under 5%, the AUC(0-inf) [1] was 2460 ng·h/mL and the clearance [2] was 2.3 mL/min/kg. It also gave a Ki [3] of over 6000 nM, an inhibition at 1 µM (CYP2C9) of under 5% and a half-life [4] of 8.43 h. It also gave a Kb [5] of 1 nM, a Tmax [6] of 0.438 h and an inhibition at 1 µM (CYP2D6) of under 5%. For the same molecule, the AUC(0-inf) [7] was 7490 ng·h/mL, the inhibition (Rattus norvegicus [8]) was “Dose-dependent effect” and the minimal effective dose (Rattus norvegicus [8]; read-out: MED) was 1 mg/kg. The Ki (Prostacyclin receptor) was over 6000 nM, the Vd [9] was 4.7 L/kg and the inhibition (Rattus norvegicus [10]) was “Dose-dependent effect”. The minimal effective dose (Rattus norvegicus [10]; read-out: MED) was 1 mg/kg, the clearance [11] was 1.75 mL/min/kg and the AUC(0-inf) [12] was 6080 ng·h/mL. It also gave a half-life [13] of over 2 h, an IC50 [14] of over 20000 nM and a Ki [14] of over 6000 nM. It also gave a half-life [15] of 7.95 h, a Tmax [16] of 8 h and an A2 [17] of 1.1 nM. It also gave an IC50 [17] of 16.3 nM, a Kb ([17]; read-out: pA2 (converted)) of 1.07 nM and a solubility [18] of 73 µg/mL (≈ 176 µM).
